Laboratory results reported in ChEMBL document CHEMBL1177757, “C(2)-Symmetric azobenzene-amino acid conjugates and their inhibition of Subtilisin Kexin Isozyme-1” (Bioorg Med Chem Lett, 2010).

Experiments:
[1] = Chemical stability assessed as half life of degradation; format: physicochemical
In short: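 Z-isomer formed by long-wavelength UV irradiation, then its thermal reisomerization to the E-form followed. First-order rate constant (h⁻¹) and Z-isomer half-life (h) derived.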

[2] = target: T1, Membrane-bound transcription factor site-1 protease (Homo sapiens, UniProt Q14703); experiment: Inhibition of human recombinant soluble Kexin isozyme 1
T1 sequence (Q14703 whole entry): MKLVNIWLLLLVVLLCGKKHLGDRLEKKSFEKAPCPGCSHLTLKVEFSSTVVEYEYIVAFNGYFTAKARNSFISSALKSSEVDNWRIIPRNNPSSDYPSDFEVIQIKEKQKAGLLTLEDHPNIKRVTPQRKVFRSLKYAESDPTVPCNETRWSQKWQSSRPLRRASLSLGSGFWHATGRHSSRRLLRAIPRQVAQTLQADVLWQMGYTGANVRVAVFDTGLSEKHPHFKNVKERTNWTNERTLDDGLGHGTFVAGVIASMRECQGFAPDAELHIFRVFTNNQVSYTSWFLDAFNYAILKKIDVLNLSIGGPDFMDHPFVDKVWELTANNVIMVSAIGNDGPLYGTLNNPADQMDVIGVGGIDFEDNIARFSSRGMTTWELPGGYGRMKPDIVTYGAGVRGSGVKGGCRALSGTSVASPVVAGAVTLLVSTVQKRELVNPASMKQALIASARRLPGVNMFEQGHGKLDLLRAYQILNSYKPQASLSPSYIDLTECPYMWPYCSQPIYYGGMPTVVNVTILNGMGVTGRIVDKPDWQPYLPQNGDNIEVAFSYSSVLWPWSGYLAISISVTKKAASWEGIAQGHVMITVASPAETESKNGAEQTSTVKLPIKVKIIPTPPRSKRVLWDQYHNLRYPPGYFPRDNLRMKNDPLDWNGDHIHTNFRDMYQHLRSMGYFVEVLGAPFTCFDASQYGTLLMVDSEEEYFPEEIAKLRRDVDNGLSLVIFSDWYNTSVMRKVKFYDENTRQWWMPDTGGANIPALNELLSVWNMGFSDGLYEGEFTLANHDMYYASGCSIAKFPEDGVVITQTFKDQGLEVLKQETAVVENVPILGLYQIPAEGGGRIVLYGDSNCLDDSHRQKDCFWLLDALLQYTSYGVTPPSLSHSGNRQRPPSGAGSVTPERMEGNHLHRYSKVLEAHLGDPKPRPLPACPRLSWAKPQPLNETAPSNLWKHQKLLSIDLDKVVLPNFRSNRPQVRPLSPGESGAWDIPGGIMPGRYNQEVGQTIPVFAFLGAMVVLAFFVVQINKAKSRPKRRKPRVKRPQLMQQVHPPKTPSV
In short: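 Recombinant soluble human SKI-1 (activity normalized to 10 pmol Abz-peptide released per µL per h, 37 °C). Only the E-form was tested, at varying concentrations, with quenched fluorogenic Abz-Q-GPC251–263-Tyx substrate in Tris/Mes/2 mM CaCl2 buffer at 37 °C. RFU (ex 320/em 420 nm) were read from 0–6 h and converted to cleavage rates. Ki came from Dixon plots at 0.1, 0.05 and 0.025 mM substrate.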

| half-life [1] | Ki [2] | Structure (SMILES) |
| --- | --- | --- |
| 31.5 h | 125 µM | CC(C)[C@H](NC(=O)COc1ccccc1/N=N/c1ccccc1OCC(=O)N[C@H](C(=O)OCc1ccccc1)C(C)C)C(=O)OCc1ccccc1 |
| 69.3 h | 11.8 µM | O=C(COc1ccccc1/N=N/c1ccccc1OCC(=O)N[C@@H](Cc1ccccc1)C(=O)OCc1ccccc1)N[C@@H](Cc1ccccc1)C(=O)OCc1ccccc1 |
| 77 h | – | O=C(COc1ccccc1/N=N/c1ccccc1OCC(=O)NCC(=O)OCc1ccccc1)NCC(=O)OCc1ccccc1 |
| – | 225 µM | O=C(COc1ccccc1/N=N/c1ccccc1OCC(=O)N[C@@H](Cc1ccccc1)C(=O)O)N[C@@H](Cc1ccccc1)C(=O)O |
| – | 140 µM | O=C(COc1ccccc1/N=N/c1ccccc1OCC(=O)N[C@@H](Cc1ccccc1)C(=O)N[C@@H](Cc1ccccc1)C(=O)O)N[C@@H](Cc1ccccc1)C(=O)N[C@@H](Cc1ccccc1)C(=O)O |
| 28.9 h | – | O=C(COc1ccccc1/N=N/c1ccccc1OCC(=O)N[C@@H](Cc1ccccc1)C(=O)N[C@@H](Cc1ccccc1)C(=O)OCc1ccccc1)N[C@@H](Cc1ccccc1)C(=O)N[C@@H](Cc1ccccc1)C(=O)OCc1ccccc1 |
| – | 265 µM | O=C(O)CNC(=O)COc1ccccc1/N=N/c1ccccc1OCC(=O)NCC(=O)O |
| – | 75 µM | CC(C)[C@H](NC(=O)COc1ccccc1/N=N/c1ccccc1OCC(=O)N[C@H](C(=O)O)C(C)C)C(=O)O |
